Screening results deposited in PubChem BioAssay by several laboratories.
Most compounds without a hit are left out; they make up all but 0.6% or so of the library.
Rtt109 Vps75 = inhibitors of Candida albicans Rtt109/Vps75 histone acetyltransferase; Q5AAJ8; purified Rtt109/Vps75, ThioGlo CoA-SH fluorescence, 4 h; inhibition, % at 34.9 µM; hit rate 0.16% among 330,000; AID 540336;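 active = inhibition of at least 50% in every replicate; inconclusive = best replicate reaches 50% inhibition but some replicates fall short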
DDE Tn7 FP inh = inhibitors of Tn7 peptide binding to human fibrin DD(E). inhibition, % at 8.3 µM. FP displacement of FITC-Tn7 peptide from fibrin DD(E); 0% = median of compound wells per plate. hit rate 0.13% among 370,000;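 active = inhibition above the mean of compounds falling within the control limits plus 3 SD of them, cut at about 14% in these data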
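Test system: human clot-derived fibrin DD(E) complex / Quantity: 2 µM final DD(E) protein / Incubation: 10 min plus 3 h, room temperature / Measured by: fluorescence polarization / Benchmarks: high control of 10 µM Aha-Tn7 peptide / Replicates: singlicate testing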
Keap1-Nrf2 PPI = inhibitors of human Keap1-Nrf2 protein-protein interaction | Keap1 Kelch-Nrf2 peptide fluorescence polarization, 1536-well | inhibition, % at 9.4 µM | hit rate 0.15% among 340,000 | AID 504523; in the data active = inhibition above about 12%; inconclusive = no clear call, values can overlap the other calls; inactive = below about 7.3%;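 note: human Keap1 Kelch domain with fluorescein labeled Nrf2 9mer peptide probe; higher means more block of Keap1 binding to Nrf2 peptide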
Target sequence (Q14145 whole entry, looked up, the tested form may be a part): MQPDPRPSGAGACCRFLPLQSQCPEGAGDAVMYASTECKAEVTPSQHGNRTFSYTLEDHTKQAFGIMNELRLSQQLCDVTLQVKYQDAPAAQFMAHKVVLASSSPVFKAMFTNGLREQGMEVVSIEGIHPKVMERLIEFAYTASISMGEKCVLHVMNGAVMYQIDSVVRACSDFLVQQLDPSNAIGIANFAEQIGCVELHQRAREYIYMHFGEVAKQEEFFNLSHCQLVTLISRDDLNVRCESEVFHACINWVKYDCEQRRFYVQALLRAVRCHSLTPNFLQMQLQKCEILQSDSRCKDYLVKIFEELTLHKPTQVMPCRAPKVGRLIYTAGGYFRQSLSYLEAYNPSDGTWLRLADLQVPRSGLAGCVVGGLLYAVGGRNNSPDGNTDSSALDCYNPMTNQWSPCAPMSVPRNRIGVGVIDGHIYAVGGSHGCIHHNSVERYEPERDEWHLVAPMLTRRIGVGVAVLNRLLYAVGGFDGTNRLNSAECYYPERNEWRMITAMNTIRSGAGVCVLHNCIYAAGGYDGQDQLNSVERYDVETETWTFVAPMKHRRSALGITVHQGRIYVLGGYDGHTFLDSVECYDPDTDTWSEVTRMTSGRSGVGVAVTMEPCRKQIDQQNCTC
LANA DNA inh = KSHV C-LANA DNA binding inhibition. MBP-C-LANA/FAM-LBS DNA binding, fluorescence polarization. inhibition, % at 9 µM. hit rate 0.078% among 340,000. AID 504423;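 active = highest replicate inhibition at or above 60% at 9 µM, even if other replicates fall short; inactive = all replicates below 60% inhibition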
DDE Tn6 FP inh = disrupts Tn6 cyclic peptide binding to fibrin D-Dimer-E complex; P02675; Fibrin DD(E) TRITC-Tn6 fluorescence polarization displacement; inhibition, % at 8.3 µM; hit rate 0.21% among 370,000; AID 720509;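 active = inhibition above a per-campaign cutoff: mean of compounds within control limits plus 3 SD, cut at about 15% in these data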
Tn6 DDE ctr = counter-screen for inhibitors of Tn6 peptide binding to fibrin DD(E); AID 720621; hit rate 2% among 680; TRITC-Tn6 fluorescence polarization displacement; 0% = median of compound wells, not DMSO; inhibition, % at 8.3 µM; shares compounds with DDE Tn6 FP inh;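 active = inhibition above the mean of test compounds lying between the control limits plus 3 SD of those, cut at about 14% in these data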
DDE Tn6 confirm = DD(E)-Tn6 binding inhibition, FP confirmation; AID 720631; hit rate 10% among 680; shares compounds with DDE Tn6 FP inh; inhibition, % at 8.3 µM; FP displacement of TRITC-Tn6 peptide from DD(E); 0% = per-plate median of test wells;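 active = inhibition above the mean of compounds lying within the control limits plus 3 SD, cut at about 16% in these data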
Hits are given with their value.

COc1ccc(C(=O)N(Cc2ccccc2)c2cccc(C)c2)cc1 was read as Rtt109 Vps75 inactive, DDE Tn7 FP inh inactive, Keap1-Nrf2 PPI inactive, LANA DNA inh inactive, DDE Tn6 FP inh 17, Tn6 DDE ctr inactive and DDE Tn6 confirm inactive.
CN(Cc1ccccc1)Cc1c[nH]c2ccccc12 was read as Rtt109 Vps75 inactive, DDE Tn7 FP inh inactive, Keap1-Nrf2 PPI inactive, LANA DNA inh inactive, DDE Tn6 FP inh 16.6, Tn6 DDE ctr inactive and DDE Tn6 confirm inactive.
Cc1cccc(NC(=O)NCc2ccc3c(c2)cc(C)n3C)c1 was read as Rtt109 Vps75 inactive, DDE Tn7 FP inh inactive, Keap1-Nrf2 PPI inactive, LANA DNA inh inactive, DDE Tn6 FP inh 46, Tn6 DDE ctr inactive and DDE Tn6 confirm inactive.
`COC(=O)C[C@@H]1CC[C@H]2[C@@H](COc3ccc(NC(=O)Nc4ccccc4C)cc3C(=O)N2C)O1` gave DDE Tn7 FP inh inactive and DDE Tn6 FP inh inactive.
COC(=O)[C@H](C(C)C)N(CCCc1cn(Cc2ccc(C)cc2)nn1)S(=O)(=O)c1ccc(F)cc1Br was read as DDE Tn7 FP inh inactive and DDE Tn6 FP inh inactive.
`CCCCCn1ccc(=N)cc1` gave Rtt109 Vps75 inactive, DDE Tn7 FP inh inactive, Keap1-Nrf2 PPI inactive, LANA DNA inh inactive and DDE Tn6 FP inh inactive.
Screening CC(=O)c1ccc(N2CCN(CN3C(=O)CC4(CCCC4)C3=O)CC2)c(F)c1 returned Rtt109 Vps75 inactive, DDE Tn7 FP inh inactive, Keap1-Nrf2 PPI inactive, LANA DNA inh inactive, DDE Tn6 FP inh 69.6, Tn6 DDE ctr inactive and DDE Tn6 confirm inactive.
`CCCCCC(=O)Nc1ccc2oc(-c3cncc(Br)c3)nc2c1` gave Rtt109 Vps75 inactive, DDE Tn7 FP inh inactive, Keap1-Nrf2 PPI inactive, LANA DNA inh inactive, DDE Tn6 FP inh 15.8, Tn6 DDE ctr inactive and DDE Tn6 confirm inactive.
Screening COc1ccc(OC)c(NS(=O)(=O)c2ccc(NC(C)=O)cc2)c1 returned Rtt109 Vps75 inactive, DDE Tn7 FP inh inactive, Keap1-Nrf2 PPI inactive, LANA DNA inh inactive, DDE Tn6 FP inh 16, Tn6 DDE ctr inactive and DDE Tn6 confirm inactive.
`O=C(CSc1nnc(CNC(=O)c2ccco2)o1)NC1CCCC1` gave Rtt109 Vps75 inactive, DDE Tn7 FP inh inactive, Keap1-Nrf2 PPI inactive, LANA DNA inh inactive, DDE Tn6 FP inh 15.9, Tn6 DDE ctr inactive and DDE Tn6 confirm inactive.
For CC(=O)N1CCc2cc(Br)c(S(=O)(=O)NCc3ccc(Cl)cc3)cc21 the results were DDE Tn7 FP inh inactive and DDE Tn6 FP inh inactive.
`Cc1ccc(S(=O)(=O)NCCC(=O)OCc2ccc([N+](=O)[O-])cc2)cc1C` gave Rtt109 Vps75 inactive, DDE Tn7 FP inh inactive, Keap1-Nrf2 PPI inactive, LANA DNA inh inactive, DDE Tn6 FP inh 17.6, Tn6 DDE ctr inactive and DDE Tn6 confirm inactive.
COc1ccc(CNC(=O)Nc2cccc(Cl)c2)cc1 was read as Rtt109 Vps75 inactive, Keap1-Nrf2 PPI inactive and LANA DNA inh inactive.
O=c1ccc2[n+]([O-])c3ccc(O)cc3oc-2c1 was read as Rtt109 Vps75 inactive, DDE Tn7 FP inh inactive, Keap1-Nrf2 PPI 101.3, LANA DNA inh inactive, DDE Tn6 FP inh active, Tn6 DDE ctr inactive and DDE Tn6 confirm 93.2.
`O=C(Nc1nc2ncccn2c1-c1ccc(C(F)(F)F)cc1)C1CC1` gave DDE Tn7 FP inh inactive and DDE Tn6 FP inh inactive.
Cc1cc(C(=O)OCC(=O)NC2CCS(=O)(=O)C2)c2ccccc2n1 (stereo unspecified) was read as Rtt109 Vps75 inactive, DDE Tn7 FP inh inactive, Keap1-Nrf2 PPI inactive, LANA DNA inh inactive and DDE Tn6 FP inh inactive.
`NC1=Nc2cccc3cccc1c23` gave Rtt109 Vps75 inactive, DDE Tn7 FP inh inactive, Keap1-Nrf2 PPI inactive, LANA DNA inh inactive, DDE Tn6 FP inh 38, Tn6 DDE ctr inactive and DDE Tn6 confirm 46.
`Clc1ccc(-c2nnc3sc(-c4ccc(Br)o4)nn23)c(Cl)c1` gave Rtt109 Vps75 inactive, DDE Tn7 FP inh inactive, Keap1-Nrf2 PPI inactive, LANA DNA inh inactive and DDE Tn6 FP inh inactive.
